Values after ≈ are worked out from the molar mass of the structure shown.
tested on: Babesia gibsoni; assay: Antibabesial activity against Babesia gibsoni in dog erythrocytes after 72 hrs; type: functional, organism-based; conditions: not given

Row | Structure (SMILES) | IC50 [µg/mL]
1 | CC(=O)NCC(=O)O.N=C(N)c1ccc(/N=N/Nc2ccc(C(=N)N)cc2)cc1 [DIMINAZEN ACETURATE] | 0.6
2 | CC[C@H](CC[C@@H](C)[C@H]1CC[C@H]2[C@@H]3CC=C4C[C@@H](O)CC[C@]4(C)[C@H]3CC[C@]12C)C(C)C [BETA-SITOSTEROL] | 61.6 (≈ 149 µM)
3 | O=C(O)c1cc(O)c(O)c(O)c1 [GALLIC ACID] | 13.4 (≈ 78.8 µM)

The remaining lines, values ahead:

Row | IC50 [µg/mL] | Structure (SMILES)
4 | 7.5 (≈ 22.6 µM) | O=C(O[C@@H]1O[C@H](CO)[C@@H](O)[C@H](O)[C@H]1O)c1cc(O)c(O)c(O)c1
5 | 4.7 (≈ 7.41 µM) | O=C(O[C@H]1O[C@H](COC(=O)c2cc(O)c(O)c3oc(=O)c4cc(O)c(O)c(O)c4c23)[C@@H](O)[C@H](O)[C@H]1O)c1cc(O)c(O)c(O)c1
6 | 35.2 (≈ 59 µM) | O=c1c(O[C@@H]2O[C@H](CO)[C@@H](O)[C@H](O)[C@H]2O[C@@H]2OC[C@@H](O)[C@H](O)[C@H]2O)c(-c2ccc(O)c(O)c2)oc2cc(O)cc(O)c12

tested on: Plasmodium falciparum; assay: Antiplasmodial activity against chloroquine-susceptible Plasmodium falciparum FCR3 in human erythrocytes after 24 hrs; type: functional, organism-based; conditions: FCR3, 24 h
In short: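 P. falciparum FCR-3 kept in culture and synchronized with 5% D-sorbitol, then washed in RPMI 1640. Infected RBCs resuspended at 0.25-0.50% parasitemia in RPMI 1640 with 10% human serum, 25 mM Hepes, gentamicin and Na2CO3, then incubated with test solution at 37 °C under 5% CO2. Stopped once controls reached 20% schizonts. Schizonts counted on Giemsa smears; IC50 read from the inhibition-versus-concentration graph.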

Row | Structure (SMILES) | IC50 [µg/mL]
7 | CC[C@H](CC[C@@H](C)[C@H]1CC[C@H]2[C@@H]3CC=C4C[C@@H](O)CC[C@]4(C)[C@H]3CC[C@]12C)C(C)C [BETA-SITOSTEROL] | 32 (≈ 77.2 µM)
8 | O=C(O)c1cc(O)c(O)c(O)c1 [GALLIC ACID] | 14.8 (≈ 87 µM)

Second part, the compound after the results:

Row | IC50 [µg/mL] | Structure (SMILES)
9 | 4.6 (≈ 13.8 µM) | O=C(O[C@@H]1O[C@H](CO)[C@@H](O)[C@H](O)[C@H]1O)c1cc(O)c(O)c(O)c1
10 | 1.4 (≈ 2.21 µM) | O=C(O[C@H]1O[C@H](COC(=O)c2cc(O)c(O)c3oc(=O)c4cc(O)c(O)c(O)c4c23)[C@@H](O)[C@H](O)[C@H]1O)c1cc(O)c(O)c(O)c1
11 | 11 (≈ 18.4 µM) | O=c1c(O[C@@H]2O[C@H](CO)[C@@H](O)[C@H](O)[C@H]2O[C@@H]2OC[C@@H](O)[C@H](O)[C@H]2O)c(-c2ccc(O)c(O)c2)oc2cc(O)cc(O)c12

tested on: not listed separately; assay: Cytotoxicity against human RBC; type: cell-based; conditions: erythrocyte

Row | Structure (SMILES) | Activity
12 | O=C(O[C@@H]1O[C@H](CO)[C@@H](O)[C@H](O)[C@H]1O)c1cc(O)c(O)c(O)c1 | Non-toxic
13 | O=C(O[C@H]1O[C@H](COC(=O)c2cc(O)c(O)c3oc(=O)c4cc(O)c(O)c(O)c4c23)[C@@H](O)[C@H](O)[C@H]1O)c1cc(O)c(O)c(O)c1 | Non-toxic
14 | O=c1c(O[C@@H]2O[C@H](CO)[C@@H](O)[C@H](O)[C@H]2O[C@@H]2OC[C@@H](O)[C@H](O)[C@H]2O)c(-c2ccc(O)c(O)c2)oc2cc(O)cc(O)c12 | Non-toxic
15 | CC[C@H](CC[C@@H](C)[C@H]1CC[C@H]2[C@@H]3CC=C4C[C@@H](O)CC[C@]4(C)[C@H]3CC[C@]12C)C(C)C [BETA-SITOSTEROL] | Non-toxic
16 | O=C(O)c1cc(O)c(O)c(O)c1 [GALLIC ACID] | Non-toxic

tested on: not listed separately; assay: Cytotoxicity against dog RBC; type: cell-based, Canis lupus familiaris; conditions: erythrocyte

Row | Structure (SMILES) | Activity
17 | O=C(O[C@@H]1O[C@H](CO)[C@@H](O)[C@H](O)[C@H]1O)c1cc(O)c(O)c(O)c1 | Non-toxic
18 | O=C(O[C@H]1O[C@H](COC(=O)c2cc(O)c(O)c3oc(=O)c4cc(O)c(O)c(O)c4c23)[C@@H](O)[C@H](O)[C@H]1O)c1cc(O)c(O)c(O)c1 | Non-toxic
19 | O=c1c(O[C@@H]2O[C@H](CO)[C@@H](O)[C@H](O)[C@H]2O[C@@H]2OC[C@@H](O)[C@H](O)[C@H]2O)c(-c2ccc(O)c(O)c2)oc2cc(O)cc(O)c12 | Non-toxic
20 | CC[C@H](CC[C@@H](C)[C@H]1CC[C@H]2[C@@H]3CC=C4C[C@@H](O)CC[C@]4(C)[C@H]3CC[C@]12C)C(C)C [BETA-SITOSTEROL] | Non-toxic
21 | O=C(O)c1cc(O)c(O)c(O)c1 [GALLIC ACID] | Non-toxic

Reference: ChEMBL document CHEMBL1158731, “Anti-babesial and anti-plasmodial compounds from Phyllanthus niruri” (J Nat Prod, 2005)
